Reference: PubChem BioAssay
Results filed as inconclusive are left out.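 The calls were made as follows, unless noted: active = inhibition over a set limit, the all-compound mean plus 3 SD, in both replicate runs; inconclusive = over that limit in just one replicate run; inactive = at or under that limit in both runs.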

Tests used:
[1] = S. cerevisiae growth inhibition in permissive medium (OD615), pilot counter-assay for S. cerevisiae lifespan shortening project, permissive growth control (AID 705;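 active = growth inhibition above 25% in both replicates, a cutoff set 3 SD above the mean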); conditions: OD615, 24 h, at 10 µM, stronger effect = higher value
Procedure, shortened: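 Test system: Saccharomyces cerevisiae strain carrying genetically modified DeaD replicative-lifespan system; buffer or medium: SC raffinose/galactose permissive medium; dosing: one dose 10 µM, DMSO 0.25% final; times: 24 h exposure, 30 °C; measured by: OD at 615 nm; read-out basis: growth inhibition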

[2] = S. cerevisiae growth inhibition in restrictive medium, OD615, pilot screen, restrictive growth control, yeast lifespan reduction project (AID 706;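 active = growth inhibition above a set limit, 3 SD over mean compound inhibition, in both replicates, cut at about 43% in these data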;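 also: modified DeaD lifespan yeast strain shifted to restrictive glucose medium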); conditions: OD615, 48 h, at 10 µM, stronger effect = higher value
Procedure, shortened: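 material = engineered S. cerevisiae DeaD strain | buffer or medium = glucose-based CSMM-D restrictive medium | dosing = one concentration, 10 µM final, 0.25% DMSO | schedule = 4 h pre-growth plus 48 h compound exposure, 30 °C | detection = OD615 absorbance reading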

[3] = doxorubicin toxicity protection in MRP-1 cells – H69AR cells, CellTiter-Glo, duplicate, MRP-1 activator project, pilot screen (AID 807;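 active = viability increase at or above a cutoff of the median across tested compounds plus 3 SD, cut at about 8.5% in these data, passing the limit was not always enough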;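 also: compound pretreatment 18-22 h then 72 h combined with doxorubicin; 0% = doxorubicin alone and 100% = vehicle without doxorubicin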); conditions: H69AR viability with doxorubicin, CellTiter-Glo luminescence; at 10 µM; stronger effect = higher value
[4] = viability of HCT116 without oncogenic beta-catenin – human colon tumor cells, pilot screen (AID 823;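 active = cell viability at or below a set limit in both duplicate runs, the limit being the all-compound median minus 4 SD, cut at about 23% in these data, passing the limit was not always enough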;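 also: 0% = wells killed by 20 µM Hyamine and 100% = untreated DMSO cell wells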); conditions: HCT116 beta-catenin knockout viability, CellTiter-Glo, 60 h; at 10 µM; stronger effect = lower value
[5] = viability of PTEN-null HCT116 cells – cell-based, HCT116 clonal line, CellTiter-Glo, pilot screen (AID 824;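 active = viability at or below 27.92% in each of two runs, the all-compound median minus 4 SD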;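 also: 0% = 20 µM Hyamine control and 100% = vehicle cell control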); conditions: HCT116 PTEN-deleted viability, 60 h, at 10 µM, stronger effect = lower value
[6] = RAM pathway blockade in budding yeast – dse1pr::URA3 reporter, 5-FOA selection, pilot screen (AID 869);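 also: 0% = DMSO wells with no growth and 100% = 10 µM 1-NA-PP1 with full growth; RAM network block rescues cells from 5-FOA so hits raise OD615 growth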; conditions: S. cerevisiae dse1pr::URA3 5-FOA growth, OD615, 2 d; at 10 µM; stronger effect = higher value; strain carries analog-sensitive mutant Cbk1 kinase
[7] = RAM signaling pathway blockade in yeast – S. cerevisiae, Pdr1DBD-CYC8 efflux-inhibited sensitized strain, primary screen (AID 1298;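 active = RAM network inhibition above 8.4% in each of two replicates, 3 SD over the compound average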;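 also: 0% = DMSO untreated cells without growth and 100% = 10 µM 1-NA-PP1 full growth; higher means more yeast growth rescued from 5-FOA killing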); conditions: S. cerevisiae cbk1-as DSE1-URA3 strain, 5-FOA growth OD615, 2 d; at 50 µM; stronger effect = higher value

CCCCC(CC)CNC(=O)CCS(=O)(=O)c1cccc2nonc12 (stereo unspecified)
inactive: growth inhibition [1] 1.79% | growth inhibition [2] -0.105% | viability increase [3] -0.88% | viability [4] 92.2% | viability [5] 91.4% | inhibition [6] 2.17% | RAM network inhibition [7] 3.63%

CC(=O)Nc1nc2cc3c(cc2s1)OCO3
inactive: growth inhibition [1] -3.77% | growth inhibition [2] -8.01% | viability increase [3] -1.9% | viability [4] 96.4% | viability [5] 91.9% | inhibition [6] 1.81% | RAM network inhibition [7] 5.55%

O=C1NCCCC1C(=O)NCCN1C(=O)CCC1=O (stereo unspecified)
inactive: growth inhibition [1] -14.3% | growth inhibition [2] -7.9% | viability increase [3] 0.1% | viability [4] 96.7% | viability [5] 96% | inhibition [6] 1.04% | RAM network inhibition [7] 3.29%

CCN1CCCC1CNC(=O)Cn1cnc2sc(C)c(S(=O)(=O)N3CCC(C)CC3)c2c1=O (stereo unspecified)
inactive: growth inhibition [1] -4.5% | growth inhibition [2] -14.6% | viability increase [3] -4.44% | viability [4] 104% | viability [5] 84% | inhibition [6] 2.9% | RAM network inhibition [7] 4.06%

OC(COc1ccc(Cl)c2ccccc12)CN1CCN(c2ccccn2)CC1 (stereo unspecified)
inactive: growth inhibition [1] -5.89% | growth inhibition [2] -11.6% | viability increase [3] -3.19% | viability [4] 94.9% | viability [5] 95.2% | inhibition [6] -0.275% | RAM network inhibition [7] 4.46%

CCC(C)NC(=O)c1ccc(CS(=O)(=O)c2ccc(OC)cc2)o1 (stereo unspecified)
inactive: growth inhibition [1] 4.79% | growth inhibition [2] -1.07% | viability increase [3] -1.33% | viability [4] 104% | viability [5] 93.2% | inhibition [6] 0.73% | RAM network inhibition [7] -2.32%

CCCn1cc(S(=O)(=O)CC(=O)NC2CCCCC2)c2ccccc21
inactive: growth inhibition [1] -1.69% | growth inhibition [2] -0.78% | viability increase [3] -0.07% | viability [4] 93.2% | viability [5] 101% | inhibition [6] 1.39% | RAM network inhibition [7] 2.24%

CCOC(=O)CN1CC23C=CC(O2)C(C(=O)NCc2ccccc2OC)C3C1=O (stereo unspecified)
inactive: growth inhibition [1] 1.34% | growth inhibition [2] 8.84% | viability increase [3] -3.18% | viability [4] 103% | viability [5] 102% | inhibition [6] 2.3% | RAM network inhibition [7] 0.15%

CCC(=O)N=c1sc2cc(F)cc(F)c2n1C
inactive: growth inhibition [1] -6.05% | growth inhibition [2] -7.75% | viability increase [3] -5.39% | viability [4] 93.4% | viability [5] 87.8% | inhibition [6] 1.4% | RAM network inhibition [7] 3.13%

Cc1nc2ccccc2c2oc(C(=O)NCCCN3CCC(C)CC3)cc12
inactive: growth inhibition [1] 2.51% | growth inhibition [2] 17.8% | viability increase [3] -5.7% | viability [4] 63.6% | viability [5] 64.7% | inhibition [6] 1.96% | RAM network inhibition [7] 6.26%

NC(=O)c1oc2ccccc2c1NC(=O)CCc1ccccc1
inactive: growth inhibition [1] 1.12% | growth inhibition [2] 2.84% | viability increase [3] -2.96% | viability [4] 96.8% | viability [5] 97.2% | inhibition [6] 0.36% | RAM network inhibition [7] 3.76%

Cc1cc(N2CCOCC2)nc2cc(O)ccc12
inactive: growth inhibition [1] -10.3% | growth inhibition [2] -15.5% | viability increase [3] -1.02% | viability [4] 97.4% | viability [5] 87.6% | inhibition [6] 1.31% | RAM network inhibition [7] 5.97%

O=C(NCCOC(=O)c1ccncc1)c1ccccc1
inactive: growth inhibition [1] -0.685% | growth inhibition [2] -1.32% | viability increase [3] -0.4% | viability [4] 99.2% | viability [5] 99.7% | inhibition [6] 1.27% | RAM network inhibition [7] 3.05%

CCCC(=O)NCCCc1nc2ccccc2n1CCC
inactive: growth inhibition [1] -2.54% | growth inhibition [2] -20.1% | viability increase [3] -1.65% | viability [4] 102% | viability [5] 95.1% | inhibition [6] 1.56% | RAM network inhibition [7] 3.21%

CCOc1ccc(C2CC(c3cccc(Cl)c3)n3nc(N)nc3N2)cc1 (stereo unspecified)
inactive: growth inhibition [1] 5.36% | growth inhibition [2] 7.05% | viability increase [3] -0.08% | viability [4] 92% | viability [5] 88.2% | inhibition [6] 1.14% | RAM network inhibition [7] 9.61%

Cc1cc(Nc2ccc(F)cc2Cl)n2ncnc2n1
inactive: growth inhibition [1] -7.73% | growth inhibition [2] 2.61% | viability increase [3] -2.45% | viability [4] 103% | viability [5] 95.1% | inhibition [6] -0.7% | RAM network inhibition [7] 1.89%

O=C(CSc1ccc2nnc(-c3ccccn3)n2n1)NCc1ccc2c(c1)OCO2
inactive: growth inhibition [1] -0.545% | growth inhibition [2] 21.4% | viability increase [3] -3.68% | viability [4] 91.6% | viability [5] 91.7% | inhibition [6] 2.51% | RAM network inhibition [7] 1.66%

COc1ccccc1-c1c(C#N)c(SCC(=O)N2CCCC2)nc(C)c1C(N)=O
inactive: growth inhibition [1] -2.97% | growth inhibition [2] -7.78% | viability increase [3] -0.18% | viability [4] 101% | viability [5] 98.2% | inhibition [6] 1.73% | RAM network inhibition [7] 1.04%

Cc1c(C(=O)NCc2cccnc2)sc2nc(-c3ccc(F)cc3)cn12
inactive: growth inhibition [1] -6.33% | growth inhibition [2] 22.2% | viability increase [3] 0.45% | viability [4] 77.3% | viability [5] 78% | inhibition [6] 1.01% | RAM network inhibition [7] 2.56%

COCCOC(=O)C1=C(C)NC2=C(C(=O)CC(C)(C)C2)C1c1ccc2c(c1)OCO2 (stereo unspecified)
inactive: growth inhibition [1] -5.88% | growth inhibition [2] -4.59% | viability increase [3] -1.42% | viability [4] 92.9% | viability [5] 87.4% | inhibition [6] 0.175% | RAM network inhibition [7] 2.6%

O=C(C1CCN(S(=O)(=O)c2cccc3cccnc23)CC1)N1CCN(c2ccccc2)CC1
inactive: growth inhibition [1] 1.1% | growth inhibition [2] 16.9% | viability increase [3] -3.27% | viability [4] 87.7% | viability [5] 83.8% | inhibition [6] 1.76% | RAM network inhibition [7] 6.12%

O=C1CCCC2=C1C1(O)C(=O)c3ccccc3C1(O)O2 (stereo unspecified)
inactive: growth inhibition [1] -7.89% | growth inhibition [2] -16% | viability increase [3] -4.62% | viability [4] 89.4% | viability [5] 88.7% | inhibition [6] 1.28% | RAM network inhibition [7] 1.91%

c1cn(CCCNc2ncnc3nc[nH]c23)cn1
inactive: growth inhibition [1] -7.59% | growth inhibition [2] -16.1% | viability increase [3] -1.91% | viability [4] 111% | viability [5] 96.2% | inhibition [6] 0.895% | RAM network inhibition [7] 2.98%
